{
  "source": "paper PMC5554913",
  "about": "(ACS Medicinal Chemistry Letters, 2017)",
  "key": {"CYP3A4": {"molecular_target": "CYP3A4 (Homo sapiens, UniProt P08684)", "sequence (P08684 whole entry, species assumed)": "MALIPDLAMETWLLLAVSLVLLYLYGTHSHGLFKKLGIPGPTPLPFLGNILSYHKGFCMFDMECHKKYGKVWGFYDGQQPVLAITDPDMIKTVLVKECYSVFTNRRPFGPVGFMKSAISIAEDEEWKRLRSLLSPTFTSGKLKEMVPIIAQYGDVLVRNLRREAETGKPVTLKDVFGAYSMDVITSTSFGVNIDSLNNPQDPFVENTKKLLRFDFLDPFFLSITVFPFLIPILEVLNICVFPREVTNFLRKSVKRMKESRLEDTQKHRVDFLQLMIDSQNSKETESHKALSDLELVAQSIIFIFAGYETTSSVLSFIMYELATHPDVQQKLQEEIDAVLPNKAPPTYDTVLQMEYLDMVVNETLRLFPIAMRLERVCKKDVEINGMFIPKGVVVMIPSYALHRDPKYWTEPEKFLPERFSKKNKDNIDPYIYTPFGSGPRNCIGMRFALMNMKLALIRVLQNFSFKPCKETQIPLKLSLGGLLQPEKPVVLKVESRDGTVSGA", "test": "CYP3A4 inhibition", "assay_type": "in vitro ADME"}, "[1]": {"test_system": "T. brucei brucei strain BF427", "test": "T. brucei growth inhibition", "assay_type": "cell-based", "details": "for improvement in potency compared to compound 1: T. brucei EC50 vs compound 1"}, "[2]": {"test_system": "T. brucei rhodesiense STIB900", "test": "Mouse efficacy model of acute T. brucei infection", "assay_type": "in vivo", "details": "five mice, T. brucei rhodesiense STIB900, 50 mg/kg oral gavage b.i.d. days 2-5", "procedure,_shortened": "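Mice were infected with T. brucei rhodesiense STIB900 on day 0 and placed in groups of five. Test compound was given at 50 mg/kg by oral gavage twice daily on days 2–5, with a vehicle-treated group. Cure meant no detectable parasitemia […] through 60 days postinfection.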"}, "[3]": {"test_system": "human lymphoblasts (CRL-8155)", "test": "Mammalian cell growth inhibition", "assay_type": "cell-based", "details": "CRL-8155 cell line"}, "Hep G2 cell line": {"test_system": "Hep G2 cell line", "test": "Cytotoxicity on Hep G2 cell line", "assay_type": "cell-based"}, "[4]": {"test": "Metabolic stability in pooled mouse liver microsomes", "assay_type": "in vitro ADME", "details": "microsome T1/2, mouse microsomes", "procedure,_shortened": "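Half-life of test compound measured in mouse liver microsomes. Testosterone and dextromethorphan HBr were run alongside as controls and had to fall within acceptable ranges.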"}},
  "data": [
    {"smiles": "CN(C)c1ccc(N2C(=O)CN(Cc3ccc(F)cc3)C2=S)cc1Cl", "note": "[Compound 68, 1-(4-fluorobenzyl)-3-(4-dimethylamino-3-chlorophenyl)-2-thiohydantoin]", "values": [
      {"measurement": "IC50", "setting": "CYP3A4", "result": 12.8, "unit": "µM"},
      {"measurement": "improvement in potency compared to compound 1", "setting": "[1]", "result": "> 100", "unit": "fold"},
      {"measurement": "cures (absence of detectable parasitemia for 60 days postinfection)", "setting": "[2]", "result": "5/5"}
    ]},
    {"smiles": "COc1ccc(N2C(=O)CN(Cc3ccccc3)C2=S)cc1Cl", "note": "[Compound 1]", "values": [
      {"measurement": "cytotoxicity on CRL-8155", "setting": "[3]", "result": "no detected cytotoxicity"},
      {"measurement": "cytotoxicity on Hep G2", "setting": "Hep G2 cell line", "result": "no detected cytotoxicity"}
    ]},
    {"smiles": "COc1ccc2c(c1)[C@]13CCCC[C@@H]1[C@H](C2)N(C)CC3", "note": "[dextromethorphan HBr]", "values": [
      {"measurement": "half-life at 1.5 µM", "setting": "[4]", "result": 9.51, "unit": "min"}
    ]},
    {"smiles": "COc1ccc(N2C(=O)CN(Cc3cccc(F)c3)C2=S)cc1Cl", "note": "[Compound 40]", "values": [
      {"measurement": "decrease in potency compared to 39", "setting": "[1]; T. brucei EC50 vs compound 39", "result": 18, "unit": "fold"}
    ]},
    {"smiles": "COc1ccc(N2C(=O)CN(Cc3ccccc3)C2=S)cc1N(C)C", "note": "[Compound 37]", "values": [
      {"measurement": "drop in activity compared to 36", "setting": "[1]; T. brucei EC50 vs compound 36", "result": 30, "unit": "fold"}
    ]},
    {"smiles": "C[C@]12CC[C@H]3[C@@H](CCC4=CC(=O)CC[C@@]43C)[C@@H]1CC[C@@H]2O", "note": "[Testosterone]", "values": [
      {"measurement": "half-life at 1.5 µM", "setting": "[4]", "result": 3.97, "unit": "min"}
    ]},
    {"smiles": "COc1cc(N2C(=O)CN(Cc3ccc(F)cc3Cl)C2=S)ccc1N(C)C", "note": "[Compound 76, 1-(2-chloro-4-fluorobenzyl)-3-(4-dimethylamino-3-methoxyphenyl)-2-thiohydantoin]", "values": [
      {"measurement": "improvement in potency compared to compound 1", "setting": "[1]", "result": "> 100", "unit": "fold"},
      {"measurement": "cures (absence of detectable parasitemia for 60 days postinfection)", "setting": "[2]", "result": "5/5"}
    ]}
  ]
}
